Screening results deposited in PubChem BioAssay by several laboratories.
The list is not random: actives were taken first. Their share in the collection is about 4.3%.
MC4R antagonist: human MC4R antagonism in cAMP assay. inhibition, % at 6.5 µM. hit rate 0.48% among 360,000. MC4R-expressing cells, MTII-stimulated cAMP, LANCE TR-FRET. P32245;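 active = inhibition above its plate's cutoff, the mean of tested wells on that plate plus 3 SD, cut at about 29% in these data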
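Material: U2OS-MC4R stable cell line | Reagent: Melanotan II challenge after compound preincubation | Doses: One concentration, 6.5 µM nominal | Incubation: 30-min compound preincubation, 1-h Melanotan II challenge, 1-h detection, room temperature | Signal: TR-FRET cAMP assay | Replicates: One well per compound, no replicates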
TAAR1 antagonist: human TAAR1 antagonism. Q96RJ0. CHO RD-HGA16 TAAR1, Fluo-8 calcium fluorescence, antagonist. inhibition, % at 3 µM. hit rate 1.5% among 360,000;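 active = inhibition above a per-plate cutoff, the mean inhibition of test compounds on that plate plus 3 SD, cut at about 49% in these data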
Target sequence (Q96RJ0 whole entry, looked up): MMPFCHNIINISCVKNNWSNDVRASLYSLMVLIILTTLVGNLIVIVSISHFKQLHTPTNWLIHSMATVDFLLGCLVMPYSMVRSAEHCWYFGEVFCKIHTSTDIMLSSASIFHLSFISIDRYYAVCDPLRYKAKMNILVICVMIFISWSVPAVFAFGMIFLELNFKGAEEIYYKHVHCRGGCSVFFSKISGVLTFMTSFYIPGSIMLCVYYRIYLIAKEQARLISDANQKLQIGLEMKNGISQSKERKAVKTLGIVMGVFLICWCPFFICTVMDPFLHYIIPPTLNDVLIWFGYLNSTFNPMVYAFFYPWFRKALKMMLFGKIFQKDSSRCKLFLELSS
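Material: CHO RD-HGA16 cells bearing hTAAR1; compound dosing: one-point dosing, 3 µM nominal final; schedule: dye loading 75 min at 37 °C, then 30 min room temperature; measured by: calcium fluorescence with Fluo-8; control set: vehicle and agonist controls; replication: n of 1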
Beta2AR agonist: human beta-2 adrenergic receptor agonism by FAP; P07550; Am2.2-beta2AR cells, FAP receptor internalization, flow cytometry; response, % (test concentration not listed); hit rate 0.43% among 340,000; AID 504454;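 active = response above a set limit, near 3 SD of response in nonfluorescent compounds, cut at about 42% in these data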
Target sequence (P07550 whole entry, looked up): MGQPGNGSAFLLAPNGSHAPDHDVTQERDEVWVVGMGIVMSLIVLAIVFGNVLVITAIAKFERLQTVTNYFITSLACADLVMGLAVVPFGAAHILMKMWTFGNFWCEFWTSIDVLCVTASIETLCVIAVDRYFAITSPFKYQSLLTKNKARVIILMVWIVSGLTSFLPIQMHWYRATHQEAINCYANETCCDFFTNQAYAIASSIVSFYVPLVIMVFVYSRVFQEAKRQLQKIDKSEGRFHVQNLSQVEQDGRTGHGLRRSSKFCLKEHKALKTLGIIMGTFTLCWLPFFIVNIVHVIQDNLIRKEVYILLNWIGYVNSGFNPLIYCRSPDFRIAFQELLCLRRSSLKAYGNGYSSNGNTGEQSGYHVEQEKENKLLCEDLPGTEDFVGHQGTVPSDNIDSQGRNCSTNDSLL
TAAR1 agonist: human TAAR1 agonism; Q96RJ0; CHO RD-HGA16 TAAR1, Fluo-8 calcium fluorescence; vehicle wells 0%, saturating PEA agonist 100%; activation, % at 3 µM; hit rate 0.99% among 360,000;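 active = activation above the mean activation of all test compounds in the run plus 3 SD, cut at about 38% in these data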
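Signal – calcium-sensitive Fluo-8 signal, excitation 470-495, emission 515-575 nm · System – RD-HGA16 (CHO) cells co-expressing Gα16 and hTAAR1 · Incubation – 17-24 h seeding, 75 min 37 °C dye, 30 min RT · Compound dosing – 3 µM single concentration · Repeats – no replicates (n 1)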
HTR2A ag: activates the mouse 5-HT2A serotonin receptor. CHO-K1 mHTR2A beta-arrestin complementation, luminescence; percent of 30 µM serotonin response. activation, % at 7.6 µM. hit rate 0.66% among 360,000. AID 624169;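 active = activation above a run cutoff, the mean activation of all tested compounds plus 3 SD, cut at about 14% in these data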
MC4R barr agon: activates human MC4R beta-arrestin recruitment; activation, % at 8.9 µM; U2OS MC4R beta-arrestin complementation, luminescence; percent of melanotan II response, DMSO zero; hit rate 0.98% among 360,000;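 active = activation above a per-plate cutoff, the mean activation of sample wells on that plate plus 3 SD, cut at about 8% in these data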
Large screens that a line does not name were inactive.

Cc1nc(N(C)C2CCCCC2)c2nnn(Cc3ccc(F)cc3)c2n1	none (no result: Beta2AR agonist)
Oc1ccc(Cl)cc1Nc1nc(NCC2CCCO2)c2ccccc2n1 (configuration not stated)	TAAR1 antagonist 57, MC4R barr agon 12
C[C@H](NC(=O)c1nc[nH]c1C(=O)NCc1ccc(CNC(=O)OC(C)(C)C)cc1)C(=O)OCc1ccccc1	TAAR1 antagonist 82
CC1(C)OC(=O)C2=C(CC(CCc3ccccc3)OC2c2cccc(C(F)(F)F)c2)O1 (configuration not stated)	none (no result: MC4R antagonist, Beta2AR agonist, HTR2A ag, MC4R barr agon)
CC(C)(C)OC(=O)N1CCCC(C(=O)Nc2cccc(C(=O)NCCCc3ccccc3)c2)C1 (configuration not stated)	TAAR1 antagonist 49
CC(=O)OCC(=O)[C@@]12OC3(CCCC3)O[C@@H]1C[C@H]1[C@@H]3CCC4=CC(=O)C=C[C@]4(C)[C@@]3(F)[C@@H](O)C[C@@]12C	HTR2A ag 18.2
C[C@H]1CN([C@@H](C)CO)C(=O)c2c(c3ccccc3n2C)-c2ccccc2CO[C@H]1CN(C)Cc1cccc(F)c1	none (no result: Beta2AR agonist)
O=C(NC1CC1)c1cccc2c1C(=O)c1ccc(N3CCC(Cc4ccccc4)CC3)cc1S2(=O)=O	TAAR1 antagonist 78, TAAR1 agonist 46
O=C(CCl)N=c1sccn1Cc1cccc2ccccc12	Beta2AR agonist 50
NCCCC(C(=O)O)N(C(=O)OCc1ccccc1)C(=O)OCc1ccccc1 (configuration not stated)	none (no result: MC4R antagonist, Beta2AR agonist, HTR2A ag, MC4R barr agon)
CC(OC(=O)c1ccc(F)c(S(=O)(=O)N2CCOCC2)c1)C(=O)NC1CCCC1 (configuration not stated)	none
c1ccc(CCn2c3ccccc3c3nnc(SCc4ccc5nonc5c4)nc32)cc1	none
COc1ccc(CC(N)c2csc(NC(=O)c3cccs3)n2)cc1 (configuration not stated)	none (no result: Beta2AR agonist)
COc1ccc(/C=C2\N=C(C)N(c3ccc4ccccc4c3)C2=O)cc1OC	TAAR1 antagonist 66
CCCCc1cc(=O)oc2cc(OCC(=O)NCc3ccccn3)ccc12	none
CCOc1ccc(OCCCC(=O)Nc2cc(Cl)ccc2-n2cncn2)cc1	TAAR1 antagonist 58
CCC(Sc1ncccc1Nc1ccccn1)C(=O)O (configuration not stated)	none
COc1cccc(NC(=O)CSc2nnc(-c3ccc(C)cc3)o2)c1	TAAR1 antagonist 51, TAAR1 agonist 61
NC(=O)c1ccsc1NC(=O)c1ccc2c(c1)CCCC2	none
C#CCOCCOCCOCCNc1nc(N2CCN(C(=O)CCCCCCCCCCNC(=O)[C@H](CCCCN)n3cc(CCO)nn3)CC2)nc(N2CCN(C(=O)CCCCCCCCCCNC(=O)[C@H](CCCCN)n3cc(CCO)nn3)CC2)n1	none (no result: TAAR1 antagonist, TAAR1 agonist)
O=S(=O)(c1ccc(Cl)cc1)N1CCN(C(=S)Nc2ccccc2F)CC1	none
O=C(CN1CCN(c2ccc(O)cc2)CC1)Nc1ccccc1C(=O)NCCc1ccccc1	TAAR1 antagonist 63
CC(NCCCOc1cccc2ccccc12)c1ccccc1 (configuration not stated)	TAAR1 agonist 45
COc1cc(/C=C(\C#N)c2nc3ccccc3o2)ccc1O	TAAR1 antagonist 50.8, TAAR1 agonist 58.2
Cc1ccc(C(=O)CCC(=O)Nc2ccccc2F)cc1	none
COCCNC(=O)c1c(N)n(-c2ccccc2)c2nc3ccccc3nc12	none
O=C(CN1CCN(Cc2ccccc2)CC1)Nc1ccccc1	none
COc1cccc2cc(-c3nnc(SCC(=O)Nc4nc(C)cs4)n3C)oc12	HTR2A ag 25
CN1CCN(C2=C(Cl)C(=O)N(c3ccc(Cl)cc3)C2=O)CC1	HTR2A ag 16 (no result: TAAR1 antagonist, TAAR1 agonist)
CC(=O)N1CCc2cc(NC(=O)C3(C)CCN3Cc3ccccc3Cl)ccc21 (configuration not stated)	none (no result: Beta2AR agonist)
CCCN(CC(=O)Nc1ccccc1C)C(=O)CCCNC(=O)c1ccc(Cl)cc1	none
CC(=O)Nc1cc(-c2ccc(F)cc2)cn2c(-c3ccc(S(C)(=O)=O)cc3)cnc12	none (no result: Beta2AR agonist)
CCOc1ccc(NS(=O)(=O)c2ccc(C(=O)N3CCCCCC3)cc2)cc1	TAAR1 agonist 47.0
Cc1ccccc1NC(=S)NCCc1ccccn1	TAAR1 agonist 60
CC1CCN(S(=O)(=O)c2ccc3c(c2)C(=NO)c2cc(S(=O)(=O)N4CCC(C)CC4)ccc2-3)CC1	MC4R barr agon 34
CCOC(=O)/C=C/[C@H]1CCc2cccc(Cl)c2O1	none
CCCCN(C)C(=O)c1ccc(Nc2nc(C(N)CCc3ccccc3)cs2)nc1 (configuration not stated)	none (no result: Beta2AR agonist)
Cn1c(SCC(=O)NNC(=O)c2ccccc2Br)nnc1C(F)(F)F	none
O=C(NCc1ccco1)Nc1c(Cl)cc(Cl)cc1Cl	none (no result: MC4R antagonist, Beta2AR agonist, HTR2A ag, MC4R barr agon)
CC(=O)c1cccc(NC(=O)C2CCCN2S(=O)(=O)c2cccc3cccnc23)c1 (configuration not stated)	none
C=CCNC(=S)NNC(=O)COc1ccc2cc(Br)ccc2c1	HTR2A ag 15.8
COc1ccc(NC(=O)C2CCCCN2S(=O)(=O)c2ccccc2)cc1S(=O)(=O)N1CCOCC1 (configuration not stated)	TAAR1 antagonist 58
Cc1csc(NC(=O)CSc2nc3[nH]c(=O)cc(O)c3s2)n1	Beta2AR agonist 93
Brc1ccc(C2=NC(Cc3ccccc3)CO2)cc1 (configuration not stated)	none
C/C(=N/OC(=O)c1ccc(C)cc1)c1ccc(N2C(=O)C3CCCCC3C2=O)cc1 (configuration not stated)	TAAR1 antagonist 66
Cc1ccc(C(=O)NCCN2C3=NC[C@H](Cc4ccc(O)cc4)N3C[C@H]2Cc2ccc(O)cc2)cc1Br	none
Fc1cccc(/C=N/Nc2ccc(Cl)nn2)c1	MC4R barr agon 12
CCCc1c(C(=O)N/N=C/c2ccncc2)nnn1-c1nonc1N	none
Cc1ccc(NS(=O)(=O)c2ccc(C(=O)N3CCCCCCC3)cc2)cc1	TAAR1 agonist 54.2
CN[C@H]1C[C@H]2c3[nH]c4c(-c5ccc6c(c5)OCO6)cccc4c3CCN2C(=O)[C@H]1[C@H](C)O	none (no result: MC4R antagonist, Beta2AR agonist, HTR2A ag, MC4R barr agon)
O=C(NCCCN1CCN(c2ccccc2F)CC1)C1CCN(S(=O)(=O)c2cccs2)CC1	HTR2A ag 15
Cc1ccc([C@H]2C[C@@H](n3cc(COC(=O)c4ccccc4)nn3)[C@H](O)CN2C(=O)C2CCCCC2)cc1	none (no result: Beta2AR agonist)
Nc1c(-c2cccs2)cnn1-c1nc(-c2ccc(F)cc2)cs1	MC4R barr agon 9.6
Cc1ccc(-c2nc3ncccc3o2)cc1NC(=O)c1ccc2c(c1)OCO2	none
COc1cccc(CNCC(=O)NC(=O)NC2CCCC2)c1	none
CCOC(=O)C1=NN(C(=O)c2ccccc2)C(O)(c2ccc(C)cc2)C1 (configuration not stated)	TAAR1 agonist 38
CCC(=O)N1CCC2(CC1)Oc1ccc(Cl)cc1C(=O)C21CC(c2ccccc2)=NO1 (configuration not stated)	TAAR1 antagonist 53.9
